Results from ChEMBL document CHEMBL4513216, “Probing the Open Global Health Chemical Diversity Library for Multistage-Active Starting Points for Next-Generation Antimalarials” (ACS Infect Dis, 2020).

Experiment: Toxicity liver stage against HepG2, at 10uM
Format: cell-based
Design: test concentration 10 uM, cell line HepG2-A16-CD81EGFP
Conditions: human, HepG2-A16-CD81EGFP cells; read-out: INHIBITION
Outline: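 Uninfected HepG2-A16-CD81EGFP cells, 3 × 10^3 per well, 1536-well, plated on prespotted compound at 10 μM final, parasite-free screening media added to match infected plates; puromycin 10 μM positive, DMSO 0.5% negative; run in parallel with 48 h PbLuc assay at 37 °C, 5% CO2; viability by CellTiter-Glo luminescence, normalized to controls.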

Compound	cytotoxicity at 10 µM [%]
Cc1ccc(C(=O)N(C)Cc2cc(C)on2)cn1	-3.05
CN(CC(=O)N(C)C(c1cccnc1)c1ccc(F)c(F)c1)C1CC1 (stereo unspecified)	-3.57
Cc1cnccc1N1CCN(c2nccc(CCC(F)(F)F)n2)CC1	4.91
c1cnc(NCc2nnn3c2CN(Cc2ccsc2)CCC3)nc1	10.8
CC(=O)N1CCCC2(CCN(Cc3ccc(Cl)c(C(F)(F)F)c3)C2)C1 (stereo unspecified)	11.9
CCN(C(=O)c1cc2c([nH]c1=O)CCCC2=O)C1CCCCC1	-4.07
COc1ccc(-c2n[nH]cc2CN(C)Cc2ccoc2)c(F)c1	-0.174
Cc1ncsc1C(=O)NCc1ccnc(OCC(F)(F)F)c1	-1.37
CCCNC(=O)CNc1ccc(C(=O)N2CCCCC2C)cc1C (stereo unspecified)	-7.67
Cc1cc(CN2CCCC(NS(C)(=O)=O)C2)ccc1-n1cncn1 (stereo unspecified)	3.78
CCNc1ncc(C(=O)NC2CCC(n3cnnc3)CC2)cn1 (stereo unspecified)	9.45
Cc1ccc(CSCCn2nc3ccccn3c2=O)cc1	5.64
CCOCc1cc(CNC2CCCc3c2cnn3CC)ccc1OC (stereo unspecified)	-11.3
CCc1[nH]c2c(CNc3nccc(N)n3)cc(C)cc2c1C	3.4
CCn1nc(C)cc1NC(=O)CCn1nc(C)c2ccccc21	4.98
Cc1ccc(OCCC(=O)NC(C)c2ccncc2)cc1 (stereo unspecified)	-3.86
CNC(=O)N1CC[C@@H]2CN(Cc3ccccc3)S(=O)(=O)[C@@H]2CC1	-96.6
CCNC(=O)C(C)NC(=O)Nc1ccccc1Cl (stereo unspecified)	5.72
Cn1cc(CN2CCn3c(CNC(=O)c4cccn4C)cnc3C2)cn1	-3.47

Compound	cytotoxicity at 10 µM [%]
O=c1[nH]ccc2cc(-c3cc(O)cc(CCC4CCCCN4)c3)ccc12 (stereo unspecified)	1.81
Cc1ccc(CNc2cc(N3CCCC3CO)ncn2)s1 (stereo unspecified)	-2.9
CCOC(=O)C1CCN(C(=O)c2cc(OCC)c3ccoc3c2)CC1	34.4
O=C1NCCN(Cc2cccnc2)C1CC(=O)N1CCc2n[nH]cc2C1 (stereo unspecified)	-4.05
CN1CCN(Cc2cnc3n2CCN(Cc2cccs2)C3)CC1	-3.24
OC(CNCCn1cccn1)c1ccc(Br)cc1 (stereo unspecified)	-19.9
c1ccc(CN2CCC(CCNc3ncnc4c3CCNCC4)C2)cc1 (stereo unspecified)	-0.16
Cc1cc(OCC(=O)N2CCCC(c3ccn[nH]3)C2)no1 (stereo unspecified)	0.0241
CCC(=O)CNC(=O)CCn1nc2ccccn2c1=O	9.5
O=C(c1cccc2[nH]ccc12)N1CCC2(CCOC2)C1 (stereo unspecified)	-151
O=C(Nc1ccccc1)c1nn(C2CCS(=O)(=O)C2)c2c1CCCC2 (stereo unspecified)	-9.75
CC[C@H]1CN(C(=O)c2ccc(-n3cnnc3)nc2)CC[C@@]1(C)O	-11.9
CCNC(=O)N1CCC(OC)c2ccccc2N(CC(=O)NC)C(=O)C1 (stereo unspecified)	5.5
Cc1cc(C(=O)N2CCCC(c3nccn3Cc3cscn3)C2)on1 (stereo unspecified)	-1.32
Cc1ccc(F)cc1C(=O)OCC1CCCN1C(N)=O (stereo unspecified)	5.01
CCc1cnc(N)nc1N[C@@H](C)c1ncccc1C	-3.94
Cn1nc(C2CCCN(Cc3ccc(F)cc3F)C2)c2nccnc21 (stereo unspecified)	-8.46
CCc1cnc2c(c1NCc1ccc(OC)cc1)c(=O)n(C)c(=O)n2C	5.79
CC(=O)N1CCOC2(CCCN(C(=O)c3ccc(Cl)cc3)C2)C1 (stereo unspecified)	-66.6

Compound	cytotoxicity at 10 µM [%]
CN(C)c1ncccc1CNS(=O)(=O)c1cc(F)cc(F)c1	-14
CC1CC(=O)c2cc(C(=O)N3CCN(C)CC3)c(=O)[nH]c2C1 (stereo unspecified)	-6.32
Cc1ccc2c(c1)CN(C(=O)c1cccs1)C(CN(C)C)CO2 (stereo unspecified)	-16.5
Oc1cccc2ccc(CN3CCC4(CCNCC4)C3)nc12	-6.19
COCCOc1ccnc(-c2noc([C@@H]3CCCN3C(C)C)n2)c1	-12.7
CN(Cc1ccco1)C(=O)CN1C(=O)c2ccccc2C1=O	-2.96
CCc1c(C)sc2ncnc(N3CC[C@@H](N4CCC(O)CC4)[C@H](O)C3)c12	6.96
COCCN1CCC(CN(Cc2ccncc2)C2CCC2)CC1	-2.33
CCc1cn[nH]c1C1CCCN(C(=O)c2ncoc2C(C)C)C1 (stereo unspecified)	1.86
CCOCCN1CCO[C@H]2[C@H](OCc3ccccn3)CC[C@@H]21	-113
CCCS(=O)(=O)N1CCO[C@H]2[C@@H](Oc3cccnc3)CC[C@@H]21	-3.15
COCCNC(=O)CCNC(=O)c1ccc(N2CCC(C)=N2)cc1	2.07
c1cc2c(cc1-c1noc3c1CN(C1CCSC1)CC3)OCO2 (stereo unspecified)	-16.9
COC(=O)c1cccc(C(=O)N2CCN(c3ccccc3F)CC2)n1	-10.9
Cc1nn(C)c(C)c1CC(=O)NCc1ccnc(N2CCOCC2)c1	-14.7
CC(C)(C)C(=O)NCC(=O)NCC1CCCS1 (stereo unspecified)	3.46
CCCS(=O)(=O)NCCc1ncc(C)s1	-9.31
CNc1nc(C2CCCCN2C(=O)C(C)(C)OC)nc2c1CN(C)CC2 (stereo unspecified)	-6.61
